Bioassay records: PubChem BioAssay, The Scripps Research Institute Molecular Screening Center
Compounds with a hit are over-represented: about 3.2% of the library has one in this group of screens.
LEDGF integ inh: blocks HIV-1 LEDGF/p75-dependent DNA integration. TR-FRET IN-LEDGF/p75 DNA integration, Eu/Cy5. inhibition, % at 3.7 µM. actives 0.64% (n = 370,000);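 active means inhibition above the screen-wide mean plus 3 SD, cut at about 13% in these data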;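 further: signal is the Cy5 over europium emission ratio at 671 and 618 nm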
rCAG RNA binder: binds r(CAG) RNA repeats; r(CAG) RNA repeat, TO-PRO-1 dye displacement fluorescence; inhibition, % at 3 µM; actives 1.3% (n = 370,000); AID 651821;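 active means inhibition above the plate cutoff, the mean of all test compounds on that plate plus 3 SD, cut at about 35% in these data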;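 further: higher means more dye released from RNA so lower well fluorescence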
PRMT1 FP inh: blocks human protein arginine methyltransferase 1 | inhibition, % at 2.79 µM | recombinant PRMT1, activity-based probe fluorescence polarization | actives 1.3% (n = 370,000) | Q99873;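 active means inhibition above about 21% made by adding two undisclosed values, limit read from the data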
Target sequence (Q99873 whole entry, looked up): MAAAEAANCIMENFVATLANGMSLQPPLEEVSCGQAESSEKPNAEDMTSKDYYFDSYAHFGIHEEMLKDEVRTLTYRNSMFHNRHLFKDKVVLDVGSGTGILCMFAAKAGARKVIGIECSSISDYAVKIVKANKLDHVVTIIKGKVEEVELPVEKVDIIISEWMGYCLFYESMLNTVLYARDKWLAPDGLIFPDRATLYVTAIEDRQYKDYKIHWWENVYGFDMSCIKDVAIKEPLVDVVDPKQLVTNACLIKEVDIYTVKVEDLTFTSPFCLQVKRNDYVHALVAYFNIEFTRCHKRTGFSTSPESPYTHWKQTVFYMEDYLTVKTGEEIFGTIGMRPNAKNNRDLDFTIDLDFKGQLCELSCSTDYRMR
ABHD4 inh: inhibits mouse alpha/beta hydrolase domain 4; Q8VD66; purified mABHD4, FP-Rh probe fluorescence polarization; inhibition, % at 8.92 µM; actives 0.54% (n = 370,000); AID 720543;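 active means inhibition exceeding the mean over every tested compound plus 3 SD, cut at about 30% in these data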
Target sequence (Q8VD66 whole entry, looked up, the tested form may be a part): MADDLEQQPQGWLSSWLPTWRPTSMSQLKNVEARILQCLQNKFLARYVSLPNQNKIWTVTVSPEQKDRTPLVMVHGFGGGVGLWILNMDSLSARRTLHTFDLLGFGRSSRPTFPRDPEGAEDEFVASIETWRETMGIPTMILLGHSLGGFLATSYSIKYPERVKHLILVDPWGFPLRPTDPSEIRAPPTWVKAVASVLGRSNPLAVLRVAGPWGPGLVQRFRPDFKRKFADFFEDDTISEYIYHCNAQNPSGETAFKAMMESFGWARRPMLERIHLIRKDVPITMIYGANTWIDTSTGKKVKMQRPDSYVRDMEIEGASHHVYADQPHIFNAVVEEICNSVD
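assay system = mABHD4 protein | compound dosing = single nominal dose of 8.92 µM, 0.89% DMSO final | read-out basis = percent inhibition of probe binding, normalized to plate controls | schedule = Enzyme–compound pre-incubation 45 min, then probe 60 min, both 25 °C | detection = fluorescence polarization, excitation 525 nm, emission 598 nm, BODIPY TMR filters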
HTRA1 inhibitor: blocks human HTRA1 serine peptidase; recombinant HTRA1, FP-rhodamine activity-based probe, fluorescence polarization; inhibition, % at 5.96 µM; actives 0.5% (n = 340,000); AID 504803; in the data active means inhibition above about 36%
DAGLB inh: blocks human DAGLB lipase activity; Q8NCG7; HEK293T DAGLB membrane lysate, EnzChek fluorogenic substrate; inhibition, % at 5.17 µM; actives 0.059% (n = 340,000); in the data active means inhibition above about 34%
DAGLB inh conf: DAGLB (human) inhibition, confirmation screen; HEK293T DAGLB membrane lysate, EnzChek fluorogenic substrate; shares compounds with DAGLB inh; AID 504445; inhibition, % at 5.17 µM; actives 73% (n = 190);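 active means mean inhibition over triplicate wells above a set limit taken from the primary lipase screen, cut at about 34% in these data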
HTRA1 inh conf: HTRA1 (human) inhibition, confirmation | AID 540248 | actives 66% (n = 1,600) | recombinant HTRA1, FP-rhodamine activity-based probe, fluorescence polarization | inhibition, % at 5.96 µM | shares compounds with HTRA1 inhibitor;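 active means mean inhibition over three repeats above a set limit taken from the earlier primary screen, cut at about 37% in these data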;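 further: inhibitors block probe binding so polarization drops and inhibition rises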
rCAG binder conf: r(CAG) RNA repeat binding, confirmation | shares compounds with rCAG RNA binder | TO-PRO-1 dye displacement fluorescence | inhibition, % at 3 µM | actives 70% (n = 4,300) | AID 652065;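 active means inhibition above a per-plate cutoff, the mean inhibition of sample wells plus 3 SD, cut at about 35% in these data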;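 further: loss of TO-PRO-1 fluorescence as compound displaces dye from 1x1 AA loop RNA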
DNA CAG counter: counter-screen for rCAG RNA binders: DNA CAG dye complex inhibitors. inhibition, % at 3 µM. AID 652068. shares compounds with rCAG RNA binder. actives 94% (n = 4,300). d(CAG) DNA oligo TO-PRO-1 dye displacement, fluorescence;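 active means inhibition above its plate's cutoff, the mean test-well inhibition plus 3 SD, cut at about 4.8% in these data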;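 further: hits displace the dye from DNA and so lower well fluorescence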
PRMT1 confirm: confirmation of human PRMT1 inhibitors; inhibition, % at 2.79 µM; recombinant His-PRMT1, activity-based probe fluorescence polarization; shares compounds with PRMT1 FP inh; actives 42% (n = 3,300);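 active means mean inhibition across replicates above the hit cutoff derived for the earlier primary screen, cut at about 22% in these data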
ABHD4 confirm: confirmation of mouse ABHD4 inhibitors; shares compounds with ABHD4 inh; purified mABHD4, FP-Rh probe fluorescence polarization; inhibition, % at 8.92 µM; actives 55% (n = 1,800); AID 720658;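 active means mean inhibition across replicates above the hit cutoff set in the primary screen, cut at about 30% in these data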
IN multimer up: activates HIV-1 integrase multimerization in LEDGF counter-screen; shares compounds with LEDGF integ inh; TR-FRET HIV-1 integrase multimerization, biochemical; activation, % at 7.7 µM; actives 17% (n = 2,000); AID 1053131; in the data active means activation above about 8.9%
TRFRET interf: counter-screen for LEDGF/p75 integration inhibitors: TR-FRET optical interference; shares compounds with LEDGF integ inh; TR-FRET optical interference counterscreen, HIV-1 IN multimerization; inhibition, % at 7.7 µM; 2,000 tested, under 10 active;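 active means inhibition above the mean over all tested compounds plus 3 SD, which no compound reached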
IN-LEDGF confirm: confirmation of HIV-1 LEDGF/p75-dependent integration inhibitors | shares compounds with LEDGF integ inh | TR-FRET LEDGF/p75-dependent HIV-1 integration, biochemical | inhibition, % at 3.7 µM | actives 36% (n = 2,000); in the data active means inhibition above about 14%
Of the large screens only hits and unclear results are named; the others gave an inactive call (follow-up assays come after a bar, where shown); ! = not active in a repeat.

COc1ccc(-n2c(/C=C/c3ccc(O)c(OC)c3)nc3ccccc3c2=O)cc1	none
CC1=C[C@@H]2c3cccc4[nH]cc(c34)C[C@H]2N(C)C1	PRMT1 FP inh 39, HTRA1 inhibitor 40 | HTRA1 inh conf inactive | PRMT1 confirm 36
CN(C)c1ccc([P+](=O)c2ccc(N(C)C)cc2)cc1	none
NCCc1cc(O)c(O)cc1O	LEDGF integ inh 56, rCAG RNA binder 61, PRMT1 FP inh 43!, ABHD4 inh 45, HTRA1 inhibitor 73 | HTRA1 inh conf 48 | rCAG binder conf inactive | DNA CAG counter 14 | ABHD4 confirm 92 | IN multimer up 64 | TRFRET interf inactive | IN-LEDGF confirm 75
COC(=O)C1=C(c2ccccc2OCc2ccccc2)C[C@@H]2CC[C@H]1N2C(=O)NCCCOC(C)C	none
Cn1ccnc1P(=S)(c1nccn1C)c1nccn1C	HTRA1 inhibitor 71 | HTRA1 inh conf 106
CC[C@H](C(N)=O)N1CCCC1=O	none (no result: HTRA1 inhibitor, DAGLB inh)
CC(=O)c1ccc2c(c1)C1C(Cl)C(Sc3ccccc3[N+](=O)[O-])CC1C(C(=O)O)N2 (stereo unspecified)	LEDGF integ inh 14, rCAG RNA binder 87, PRMT1 FP inh 49, ABHD4 inh 54, HTRA1 inhibitor 88, DAGLB inh 36 | DAGLB inh conf inactive | HTRA1 inh conf 71 | rCAG binder conf 95 | DNA CAG counter 73 | PRMT1 confirm 23 | ABHD4 confirm 104 | IN multimer up inactive | TRFRET interf inactive | IN-LEDGF confirm 20
COc1ccc(C2N(c3cc(C)on3)C(=O)C3CCCN32)cc1 (stereo unspecified)	none
CC1CN2c3ccc([N+](=O)[O-])cc3CC3(C(=O)N(C)C(=O)N(C)C3=O)C2C(C)O1 (stereo unspecified)	none
COc1ccc(Br)cc1CNCCc1ccc2c(c1)OCO2	none
Oc1ccc(/C=N/NP(=S)(c2ccccc2)c2ccccc2)cc1O	HTRA1 inhibitor 58 | HTRA1 inh conf 62
COc1cccc(-n2c(/C=C/c3ccc(O)c(O)c3)nc3ccccc3c2=O)c1	HTRA1 inhibitor 58 | HTRA1 inh conf 47
CCN(CC)c1ccc(N=Cc2c(O)[nH]c(=O)[nH]c2=O)cc1	LEDGF integ inh 26, PRMT1 FP inh 31, ABHD4 inh 57, HTRA1 inhibitor 53 | HTRA1 inh conf inactive | ABHD4 confirm inactive | IN multimer up 12 | TRFRET interf inactive | IN-LEDGF confirm inactive
O=C(NC1CCCCC1)N1Cc2ccc(Br)cc2-n2nncc2C1	none (no result: HTRA1 inhibitor, DAGLB inh)
CCOc1ccc(-n2c(O)c(C=Nc3ccc(N(CC)CC)cc3)c(=O)[nH]c2=O)cc1	none
CCN(CC)c1ccc(N=Cc2c(O)n(Cc3ccccc3)c(=O)[nH]c2=O)cc1	none
N#CCC(=O)NN1Cc2ccccc2C1=N	none
CCOC(=O)C1CCCN(c2ccc([N+](=O)[O-])c3nonc23)C1 (stereo unspecified)	PRMT1 FP inh 122, ABHD4 inh 67, HTRA1 inhibitor 47 | HTRA1 inh conf 56 | PRMT1 confirm 135 | ABHD4 confirm 56
C=CCN1CCc2cccc3c2[C@H]1Cc1ccc(O)c(O)c1-3	PRMT1 FP inh 40, ABHD4 inh 44, HTRA1 inhibitor 63 | HTRA1 inh conf 80 | ABHD4 confirm inactive
CCN(CC)c1ccc(N=Cc2c(O)n(-c3ccccc3)c(=O)[nH]c2=O)cc1	PRMT1 FP inh 25, ABHD4 inh 67, HTRA1 inhibitor 40 | HTRA1 inh conf inactive | ABHD4 confirm inactive
COc1ccccc1CCNCc1cc2c(cc1[N+](=O)[O-])OCO2	HTRA1 inhibitor 42 | HTRA1 inh conf inactive
CN(C)[C@@H]1C(=O)C(C(N)=O)=C(O)[C@@]2(O)C(=O)C3=C(O)c4c(O)ccc(Cl)c4[C@@](C)(O)[C@H]3C[C@@H]12	LEDGF integ inh 14, PRMT1 FP inh 24, ABHD4 inh 57, HTRA1 inhibitor 40 | HTRA1 inh conf inactive | ABHD4 confirm inactive | IN multimer up inactive | TRFRET interf inactive | IN-LEDGF confirm inactive
CN(C)[C@@H]1C(=O)C(C(N)=O)=C(O)[C@@]2(O)C(=O)C3=C(O)c4c(O)cccc4[C@@](C)(O)[C@H]3[C@H](O)[C@@H]12	LEDGF integ inh 61, rCAG RNA binder 70, PRMT1 FP inh 61, ABHD4 inh 63, HTRA1 inhibitor 51 | HTRA1 inh conf inactive | rCAG binder conf 67 | DNA CAG counter 34
COc1ccc(CCN)cc1O	none
Cc1ccc(S(=O)(=O)N2CCCC2c2cccnc2)cc1 (stereo unspecified)	none
O=C(COC(=O)Cc1ccccc1)NC(=O)NC1CCCCC1	HTRA1 inhibitor 36 | HTRA1 inh conf 38
CCCC12CN3CCN(CC(C3)/C1=N\NC(=O)c1ccncc1)C2	none
Oc1ccc(/C=N/NP(=S)(c2ccccc2)c2ccccc2)c(O)c1O	rCAG RNA binder 37, HTRA1 inhibitor 75 | HTRA1 inh conf 85 | rCAG binder conf 56 | DNA CAG counter 28
CC(C)NC1(c2ccccc2)CCCCC1	none (no result: HTRA1 inhibitor, DAGLB inh)
C1CC2OC2CC1C1CO1 (stereo unspecified)	none
